The list is not random: actives were taken first. Their share in the collection is about 4%.
E-sel inducer = E-selectin induction in HUVECs, primary screen, imaging, HUVEC, immunofluorescence imaging, single point | normalized: neutral wells 0, TNF-alpha wells 100 | 260,000 tested, 0.37% active | P16581 | activation, % at 7.58 µM;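 active means mean E-selectin-positive cell signal at least 10% of the positive control, reached in at least 60% of replicates, without over 20% cell loss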
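Test system: HUVEC | Signal: Immunofluorescence imaging | Read-out: Percent E-selectin-positive cells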
Statin myotox sup = suppressors of statin myotoxicity in C2C12 myotubes, primary screen, cell-based, single point, plate reader; C2C12 myotubes + simvastatin, ATP luminescence, 48 h; scaled: DMSO 0, geranylgeraniol control 100; rescue of ATP level, % at 7.49 µM; 330,000 tested, 0.78% active; AID 602340, 2012;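 active means mean ATP rescue above about 67%, or every replicate alone reaching that limit, limit read from the data, passing the limit was not always enough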;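 further: myotubes were challenged with 10 µM simvastatin during compound exposure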
SIRT5 block = SIRT5 desuccinylase inhibitors, primary screen, biochemical, fluorescence imaging, single point, set 5 | 330,000 tested, 1.1% active | NAD-dependent protein deacylase sirtuin-5, mitochondrial (Homo sapiens), Q9NXA8 | inhibition, % at 15 µM | Purified SirT5, succinyl-peptide AMC, trypsin-coupled fluorescence | AID 652115, 2013; in the data active means inhibition above about 15%
FN deposition inh = inhibitors of fibronectin matrix deposition, primary screen, AH1F cells, Alexa488-fibronectin fluorescence, plate reader; AH1F fibroblasts, overnight; 350,000 tested, 0.086% active; inhibition, % at 12.6 µM; AID 743247, 2014;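 active means mean inhibition across replicates of 30% or more, regardless of how many single replicates reach that level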;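 further: positive control wells lacked labelled fibronectin entirely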
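Material: AH1F fibroblasts assembling fluorescent fibronectin matrix; amount: 10000 AH1F cells/well; medium: DMEM, 2% serum; reagent: Alexa488-fibronectin, 24 nM final in well; dosing: single compound dose, delivered by pin transfer; incubation: 1 h adhesion, overnight exposure; detection: fluorescence after three HBSS washes, excitation 485 nm, emission 525 nm; measure: fibronectin deposition inhibition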
Ecoli rRNA inh = reduced GFP signal of wild-type E. coli, primary screen, bacterial rRNA inhibitor project, GFP/RFP fluorescence, OD600, single point; E. coli WT GFP vs humanized-ribosome RFP mutants, 24 h; active compounds read low; DMSO median 0, no signal -100; GFP signal change (wild-type ribosome), % (concentration not given with the values); 350,000 tested, 1.6% active;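 active means significant combined selectivity score with lowered wild-type GFP, culture density cut under 30%, mutant RFP and density less affected; inactive means any of these conditions unmet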
FGF22 binding = binders of human FGF22 protein, primary screen, FGF22 synaptogenesis inhibitor project, biophysical, thermal shift, single point; Fibroblast growth factor 22 (Homo sapiens), Q9HCT0; recombinant FGF22 thermal shift, SYPRO orange fluorescence; percent of sucrose octasulfate shift, DMSO zero; activity (Tm shift, normalised), % at 9.99 µM; 340,000 tested, 1.5% active; AID 651658, 2012;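 active means mean Tm shift, scaled 0 neutral to 100 positive control, at about 1.3% or above, every replicate too, limit read from the data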
Target sequence (Q9HCT0 whole entry, looked up): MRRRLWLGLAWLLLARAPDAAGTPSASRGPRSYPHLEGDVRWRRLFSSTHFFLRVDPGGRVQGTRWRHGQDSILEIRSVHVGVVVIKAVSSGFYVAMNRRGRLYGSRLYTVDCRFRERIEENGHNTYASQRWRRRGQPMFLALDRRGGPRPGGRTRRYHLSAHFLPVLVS
* hit, by the source's call.

`C[C@@H]1CN([C@@H](C)CO)C(=O)Cc2cc(NS(=O)(=O)c3ccc(Cl)cc3)ccc2O[C@H]1CN(C)Cc1ccc(-c2ccccc2)cc1` gave E-sel inducer 0, Statin myotox sup 69* and Ecoli rRNA inh 5.
For C[C@@H]1CCCCO[C@H](CN(C)Cc2ccc(C(F)(F)F)cc2)[C@H](C)CN([C@H](C)CO)C(=O)c2cc(NS(=O)(=O)c3cccs3)ccc2O1 the results were E-sel inducer 0, Statin myotox sup -60, SIRT5 block 16*, Ecoli rRNA inh -1 and FGF22 binding 0.
For C[C@@H]1CN([C@H](C)CO)C(=O)c2cc(-c3ccc(C#N)cc3)cnc2O[C@@H]1CN(C)C(=O)c1cccnc1 the results were E-sel inducer 0, Statin myotox sup -10, SIRT5 block -2, FN deposition inh 3, Ecoli rRNA inh 4 and FGF22 binding 0.
CC(C)C(=O)Nc1ccc2c(c1)C(=O)N(C)[C@H]1CC[C@H](CC(=O)NCCCN(C)C)O[C@H]1CO2 was read as E-sel inducer 0, Statin myotox sup -6, FN deposition inh -14, Ecoli rRNA inh 3 and FGF22 binding 0.
Cc1oc2c(c(=O)c1C)C(=O)CC(c1ccccc1)C2 (centres undefined) was read as Statin myotox sup -1.
For COc1ccc(S(=O)(=O)N(C)C[C@H]2OCCCC[C@@H](C)Oc3ccc(NS(=O)(=O)c4ccc(F)cc4)cc3C(=O)N([C@H](C)CO)C[C@H]2C)cc1 the results were E-sel inducer 0, Statin myotox sup -17, SIRT5 block 20*, FN deposition inh 13, Ecoli rRNA inh 2 and FGF22 binding 0.
For Cc1ccccc1N1CCN(C(=O)c2ccccc2NC(=O)/C=C\C(=O)O)CC1 the results were Statin myotox sup 1.
For O=C(C1CCC1)N1[C@@H](CO)[C@@H](c2ccccc2)C12CN(Cc1cccc(Cl)c1)C2 the results were E-sel inducer 0, SIRT5 block 2, FN deposition inh 4 and Ecoli rRNA inh -10.
For O=C1NCCN(Cc2c(F)cccc2Cl)C1CC(=O)N1CCCO1 (centres undefined) the results were Statin myotox sup -3, SIRT5 block -2, FN deposition inh 5, Ecoli rRNA inh 9 and FGF22 binding 0.
Screening CC(C)C[C@@H]1COc2cccc(N3CCN(Cc4ccccc4F)CC3)c2S(=O)(=O)N1 returned E-sel inducer 0, SIRT5 block -9, FN deposition inh -1, Ecoli rRNA inh -35* and FGF22 binding 0.
`Cc1nc2ccccn2c1C(=O)CSc1cccc(Cl)c1` gave SIRT5 block 1, FN deposition inh 1, Ecoli rRNA inh -57 and FGF22 binding 0.
For CN(C)CC1CC/C(=C\c2ccc(O)cc2)C1=O (centres undefined) the results were E-sel inducer 0, SIRT5 block 4, FN deposition inh 6, Ecoli rRNA inh -31* and FGF22 binding 0.
Screening CCc1nnc(NC(=O)CSc2sc3c(O)cc(=O)[nH]c3c2C#N)s1 returned Statin myotox sup 31, SIRT5 block 29*, FN deposition inh 0, Ecoli rRNA inh 7 and FGF22 binding 0.
For CN(C)CCOC(=O)NCC12CC3CC(CC(C3)C1)C2 the results were E-sel inducer 4, Statin myotox sup -27, SIRT5 block 21*, FN deposition inh 0, Ecoli rRNA inh 7 and FGF22 binding 0.
Cc1ccc(S(=O)(=O)c2c(COC(=O)c3ccccc3Cl)c(-c3ccccc3)nn2C)cc1 was read as Statin myotox sup 116*.
